# Tests used:
# Assay type in all cases: functional
# Mus musculus [1] = assay: Analgesic activity in Swiss albino mouse assessed as inhibition of phenyl-p-benzoquinone-induced writhing at 120 mg/kg, sc administered 30 mins prior challenge relative to vehicle-treated control; conditions: route subcutaneous
# How it was run: (§1)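 Male Swiss albino mice, 18–22 g, five per group. Compound suspended in physiological saline with Tween 80 and given sc. At 30 min, 0.03% phenyl-p-benzoquinone given ip at 0.1 mL/10 g body weight. Total writhes per animal counted against a vehicle-treated control group. % change = (treated writhes/control writhes) × 100 − 100.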
# Rattus norvegicus [2] = assay: Antiinflammatory activity in Sprague-Dawley rat assessed as inhibition of carrageenan-induced paw edema at 100 mg/kg, […] measured at 3 hrs post compound treatment relative to vehicle-treated control; conditions: sc, route subcutaneous
# Rattus norvegicus [3] = assay: Antiinflammatory activity in Sprague-Dawley rat assessed as inhibition of carrageenan-induced paw edema at 100 mg/kg, sc administered post-challenge measured at 5 hrs post compound treatment relative to vehicle-treated control; conditions: route subcutaneous
# Mus musculus [4] = assay: Analgesic activity in Swiss albino mouse assessed as inhibition of phenyl-p-benzoquinone-induced writhing at 128 mg/kg, sc administered 30 mins prior challenge relative to vehicle-treated control; conditions: route subcutaneous; how it was run: as §1
# Rattus norvegicus [5] = assay: Antiinflammatory activity in Sprague-Dawley rat assessed as inhibition of carrageenan-induced paw edema at 64 mg/kg, […] measured at 3 hrs post compound treatment relative to vehicle-treated control; conditions: sc, route subcutaneous
# Rattus norvegicus [6] = assay: Antiinflammatory activity in Sprague-Dawley rat assessed as inhibition of carrageenan-induced paw edema at 64 mg/kg, sc administered post-challenge measured at 5 hrs post compound treatment relative to vehicle-treated control; conditions: route subcutaneous
# Mus musculus [7] = assay: Analgesic activity in Swiss albino mouse assessed as inhibition of phenyl-p-benzoquinone-induced writhing at 50 mg/kg, sc administered 30 mins prior challenge relative to vehicle-treated control; conditions: route subcutaneous; how it was run: as §1
# Mus musculus [8] = assay: Analgesic activity in Swiss albino mouse assessed as inhibition of phenyl-p-benzoquinone-induced writhing at 11.8 mg/kg, sc administered 30 mins prior challenge relative to vehicle-treated control; conditions: route subcutaneous; how it was run: as §1
# Rattus norvegicus [9] = assay: Antiinflammatory activity in Sprague-Dawley rat assessed as inhibition of carrageenan-induced paw edema at 120 mg/kg, […] measured at 3 hrs post compound treatment relative to vehicle-treated control; conditions: sc, route subcutaneous
# Rattus norvegicus [10] = assay: Antiinflammatory activity in Sprague-Dawley rat assessed as inhibition of carrageenan-induced paw edema at 120 mg/kg, sc administered post-challenge measured at 5 hrs post compound treatment relative to vehicle-treated control; conditions: route subcutaneous
# Rattus norvegicus [11] = assay: Antiinflammatory activity in Sprague-Dawley rat assessed as inhibition of carrageenan-induced paw edema at 128 mg/kg, sc administered post-challenge measured at 3 hrs post compound treatment relative to vehicle-treated control; conditions: route subcutaneous
# Rattus norvegicus [12] = assay: Antiinflammatory activity in Sprague-Dawley rat assessed as inhibition of carrageenan-induced paw edema at 128 mg/kg, sc administered post-challenge measured at 5 hrs post compound treatment relative to vehicle-treated control; conditions: route subcutaneous
# Rattus norvegicus [13] = assay: Antiinflammatory activity in Sprague-Dawley rat assessed as inhibition of carrageenan-induced paw edema at 12 mg/kg, sc administered post-challenge measured at 3 hrs post compound treatment relative to vehicle-treated control; conditions: route subcutaneous
# Rattus norvegicus [14] = assay: Antiinflammatory activity in Sprague-Dawley rat assessed as inhibition of carrageenan-induced paw edema at 12 mg/kg, sc administered post-challenge measured at 5 hrs post compound treatment relative to vehicle-treated control; conditions: route subcutaneous
# Mus musculus [15] = assay: Analgesic activity in Swiss albino mouse assessed as inhibition of phenyl-p-benzoquinone-induced writhing at 56 mg/kg, sc administered 30 mins prior challenge relative to vehicle-treated control; conditions: route subcutaneous; how it was run: as §1
structure (smiles),measurement,setting,value
O=C(NNc1ccccn1)c1ccncc1,inhibition in vivo at 120 mg/kg,Mus musculus [1],0%
same,inhibition in vivo at 100 mg/kg,Rattus norvegicus [2],83%
same,inhibition in vivo at 100 mg/kg,Rattus norvegicus [3],100%
CN(C)NC(=O)c1cccnc1,inhibition in vivo at 128 mg/kg,Mus musculus [4],45%
same,inhibition in vivo at 64 mg/kg,Rattus norvegicus [5],0%
same,inhibition in vivo at 64 mg/kg,Rattus norvegicus [6],0%
CC(=O)Oc1ccccc1C(=O)O [ASPIRIN],inhibition in vivo at 50 mg/kg,Mus musculus [7],50%
O=C(NNc1ccccn1)c1ccccn1,inhibition in vivo at 11.8 mg/kg,Mus musculus [8],50%
same,inhibition in vivo at 120 mg/kg,Rattus norvegicus [9],100%
same,inhibition in vivo at 120 mg/kg,Rattus norvegicus [10],100%
O=C(NN(C(=O)c1ccncc1)c1ccccc1)c1ccncc1,inhibition in vivo at 120 mg/kg,Mus musculus [1],84%
same,inhibition in vivo at 100 mg/kg,Rattus norvegicus [2],34%
same,inhibition in vivo at 100 mg/kg,Rattus norvegicus [3],34%
O=C(NN1CCc2ccccc2C1)c1ccncc1,inhibition in vivo at 128 mg/kg,Mus musculus [4],79%
same,inhibition in vivo at 128 mg/kg,Rattus norvegicus [11],17%
same,inhibition in vivo at 128 mg/kg,Rattus norvegicus [12],17%
COc1ccc2c(c1)c(CC(=O)O)c(C)n2C(=O)c1ccc(Cl)cc1 [INDOMETHACIN],inhibition in vivo at 12 mg/kg,Rattus norvegicus [13],17%
same,inhibition in vivo at 12 mg/kg,Rattus norvegicus [14],83%
CC(=O)N(NC(=O)c1ccncc1)C(C)=O,inhibition in vivo at 128 mg/kg,Mus musculus [4],32%
same,inhibition in vivo at 128 mg/kg,Rattus norvegicus [11],50%
same,inhibition in vivo at 128 mg/kg,Rattus norvegicus [12],17%
O=C(NNC(=O)c1ccncc1)c1ccccc1,inhibition in vivo at 128 mg/kg,Mus musculus [4],38.3%
same,inhibition in vivo at 128 mg/kg,Rattus norvegicus [11],17%
same,inhibition in vivo at 128 mg/kg,Rattus norvegicus [12],0%
O=C(NN1CCOCC1)c1cccnc1,inhibition in vivo at 128 mg/kg,Mus musculus [4],6.7%
same,inhibition in vivo at 128 mg/kg,Rattus norvegicus [11],50%
same,inhibition in vivo at 128 mg/kg,Rattus norvegicus [12],17%
CCC(=O)O[C@](Cc1ccccc1)(c1ccccc1)[C@H](C)CN(C)C [PROPOXYPHENE],inhibition in vivo at 56 mg/kg,Mus musculus [15],50%

# — ChEMBL document CHEMBL3243979, “Syntheses of N-substituted 2(3,4)-pyridylcarboxylic acid hydrazides with analgesic and antiinflammatory activity” (1979)
